The source of these data is paper PMC8942377 (Science Advances, 2022).

Where no end group is shown, it is not given here.

In one data set the test system is mice. Briefly: Tail flick test. The class given is in vivo, mouse. Particulars: intrathecal, 1 mg/kg, positive control. The method, boiled down: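 Mice lightly sedated with 2% isoflurane, then given one intrathecal lumbar-puncture injection (5 μl) of saline, morphine 1 mg/kg, or test compound 0.025–0.75 mg/kg. Distal two-thirds of tail dipped in 52°C water; latency to withdrawal timed by chronometer. Result taken as mean tail flick latency.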
A general note: Hot-plate and tail-flick tests time the reaction to a heat stimulus.

For data set [1] the following is noted: following intravenous infusion; cited from earlier work.
The test system of another data set is SST1–5. Conditions: cited from earlier work.

Take `CN1CC[C@]23c4c5ccc(O)c4O[C@H]2[C@@H](O)C=C[C@H]3[C@H]1C5` [Morphine]: the tail flick antinociception entry in the data set with mice is “robust antinociception”.
As for octreotide, the in vivo half-life in data set [1] is 1.5 h. Besides, in the data set with SST1–5, the “SS receptor subtype selectivity” value was “preferentially activated SST2 over SST3 and SST5 and displayed little to no activity on SST1 or SST4”.
As for “urotensin-II (ETPDCFWKYCV; ends and bridges not checked; cysteine pairing not given here; UniProt O95399 114-124, looked up) [UII]”, in the data set with SST1–5, the “activity at SST1–5” value is “low activity”.
